Results from ChEMBL document CHEMBL1127473, “Estrone sulfamates: potent inhibitors of estrone sulfatase with therapeutic potential” (J Med Chem, 1994).
Calls of active or inactive are those of the source. No cut-off for these calls is given here.

Key:
[1] = target: T1, Steryl-sulfatase (Homo sapiens) (UniProt P08842); test: Tested for inhibition of estrone sulfatase in MCF-7 breast cancer cells using 2 nM substrate concentration at 10 uM; type: cell-based; conditions: MCF7
T1 sequence (whole entry): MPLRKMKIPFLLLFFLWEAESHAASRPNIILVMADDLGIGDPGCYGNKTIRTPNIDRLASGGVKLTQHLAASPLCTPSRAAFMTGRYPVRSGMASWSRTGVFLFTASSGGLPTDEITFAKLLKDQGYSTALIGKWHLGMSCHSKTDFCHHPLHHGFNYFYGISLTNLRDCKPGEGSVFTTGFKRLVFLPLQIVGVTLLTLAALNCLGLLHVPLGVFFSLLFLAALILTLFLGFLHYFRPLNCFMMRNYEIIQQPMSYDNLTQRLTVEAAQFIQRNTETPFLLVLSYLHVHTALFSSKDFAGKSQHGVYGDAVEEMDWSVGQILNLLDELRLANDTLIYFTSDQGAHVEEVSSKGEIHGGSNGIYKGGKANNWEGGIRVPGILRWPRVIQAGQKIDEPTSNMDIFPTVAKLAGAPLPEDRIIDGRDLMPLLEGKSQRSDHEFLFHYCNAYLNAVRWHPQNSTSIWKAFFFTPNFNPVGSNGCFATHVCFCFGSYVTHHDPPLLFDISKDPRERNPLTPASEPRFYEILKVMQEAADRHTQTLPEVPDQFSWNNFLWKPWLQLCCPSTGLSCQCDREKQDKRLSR

[2] = target: T1, Steryl-sulfatase (Homo sapiens); test: Tested for inhibition of estrone sulfatase in MCF-7 breast cancer cells using 2 nM substrate concentration at 1 uM; type: cell-based; conditions: MCF7
[3] = target: T1, Steryl-sulfatase (Homo sapiens); test: Tested for inhibition of estrone sulfatase in MCF-7 breast cancer cells using 2 nM substrate concentration at 0.1 uM; type: cell-based; conditions: MCF7
Steryl-sulfatase = target: T2, Steryl-sulfatase (Homo sapiens, UniProt P08842); test: Tested for inhibition of estrone sulfatase in placental microsomal preparation (100000 g pellet) using substrate concentration of 20 uM; type: microsomes, Placenta
T2 sequence (P08842 whole entry): T1 sequence (whole entry)
Method in brief: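 Placental microsomal preparation (100 000-g pellet) assayed with saturating [3H]estrone sulfate substrate (20 μM); IC50 derived for sulfatase inhibition.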

[4] = target: T1, Steryl-sulfatase (Homo sapiens); test: Tested for inhibition of estrone sulfatase in MCF-7 breast cancer cells using 2 nM substrate concentration at 10 uM; NI=No inhibition; type: cell-based; conditions: MCF7
[5] = target: T1, Steryl-sulfatase (Homo sapiens); test: Tested for inhibition of estrone sulfatase in MCF-7 breast cancer cells using 2 nM substrate concentration at 1 uM; NI=No inhibition; type: cell-based; conditions: MCF7
[6] = target: T1, Steryl-sulfatase (Homo sapiens); test: Tested for enzyme activity recovered after 20h in MCF-7 breast cancer cells at 1 uM; conditions: MCF7
[7] = target: T1, Steryl-sulfatase (Homo sapiens); conditions: MCF7; 1 uM

SMILES	inhibition [1] [%]	inhibition [2] [%]	inhibition [4]	inhibition [5]	% activity recovered [6] [%]	inhibition [3] [%]	IC50 (Steryl-sulfatase) [µM]	% activity recovered [7]
CSP(=O)(O)Oc1ccc2c(c1)CC[C@@H]1[C@@H]2CC[C@]2(C)C(=O)CC[C@@H]12	96	74	–	–	–	52	43	–
CN(C)S(=O)(=O)Oc1ccc2c(c1)CCCC2	–	–	inactive	inactive	–	–	–	–
NS(=O)(=O)Oc1ccc2c(c1)CCCC2	97	47	–	–	–	–	–	–
C[C@]12CC[C@@H]3c4ccc(OS(N)(=O)=O)cc4CCC3[C@@H]1CCC2=O (single isomer, unassigned) [EMATE]	> 99	> 99	–	–	–	> 99	0.08	inactive

Second part, led by results:

inhibition [1] [%]	inhibition [2] [%]	inhibition [4]	inhibition [5]	% activity recovered [6] [%]	SMILES	inhibition [3] [%]	IC50 (Steryl-sulfatase) [µM]	% activity recovered [7]
22	–	–	–	–	CNS(=O)(=O)Oc1ccc2c(c1)CCCC2	–	–	–
90	87	–	–	80	CN(C)S(=O)(=O)Oc1ccc2c(c1)CCC1[C@@H]2CC[C@]2(C)C(=O)CC[C@@H]12 (single isomer, unassigned)	79	–	–
93	87	–	–	> 50	CNS(=O)(=O)Oc1ccc2c(c1)CCC1[C@@H]2CC[C@]2(C)C(=O)CC[C@@H]12 (single isomer, unassigned)	–	–	–
